Measurements taken from ChEMBL document CHEMBL4251654, “Structure-based design of human immuno- and constitutive proteasomes inhibitors” (Eur J Med Chem, 2018).
Calls of active or inactive are those of the source. The rule behind the calls is not given here.

How the values were obtained:
[1] = target: T1, Proteasome subunit beta type-9 (Homo sapiens, UniProt P28065); test: Inhibition of human 20S immunoproteasome beta-1 using Ac-PAL-AMC as substrate incubated for 15 mins measured for 45 mins by fluorescence assay
T1 sequence (P28065 whole entry): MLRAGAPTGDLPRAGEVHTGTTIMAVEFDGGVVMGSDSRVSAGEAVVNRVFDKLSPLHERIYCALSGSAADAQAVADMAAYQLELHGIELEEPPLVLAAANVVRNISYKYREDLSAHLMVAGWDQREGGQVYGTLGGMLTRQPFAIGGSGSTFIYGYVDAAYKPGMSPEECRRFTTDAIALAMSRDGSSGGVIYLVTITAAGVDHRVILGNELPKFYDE
In short: (§1)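 Human 20S immunoproteasome (0.3 nM) was given 15 min with compound (0.001-50 μM) in pH 8 buffer of 20 mM Tris-HCl, 10% glycerol, 0.01% SDS, 2% DMSO. Ac-PAL-AMC at 50 μM was the substrate. Fluorescence (ex 360/em 460 nm) was followed 45 min at 37 °C relative to control.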

[2] = target: T2, Proteasome component C5 (Homo sapiens) (UniProt P20618); test: Inhibition of human 20S constitutive proteasome beta-1 at 50 uM using Z-LLE-betaNA as substrate incubated for 15 mins measured for 45 mins by fluorescence assay relative to control
T2 sequence (whole entry): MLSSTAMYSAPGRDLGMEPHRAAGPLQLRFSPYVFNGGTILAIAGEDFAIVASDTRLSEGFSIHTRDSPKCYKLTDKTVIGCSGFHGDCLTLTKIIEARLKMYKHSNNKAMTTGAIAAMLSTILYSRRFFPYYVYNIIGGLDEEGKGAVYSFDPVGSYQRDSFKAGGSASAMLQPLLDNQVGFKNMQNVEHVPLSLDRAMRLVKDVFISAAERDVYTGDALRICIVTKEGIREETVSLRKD
In short: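 Human 20S constitutive proteasome, 0.3 nM, was preincubated 15 min with compound (0.001-50 μM) in pH 8 Tris-HCl 20 mM, 10% glycerol, 0.01% SDS, 2% DMSO. Z-LLE-βNA at 50 μM was added. βNA fluorescence (ex 340/em 404 nm) was monitored 45 min at 37 °C against an untreated control.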

[3] = target: T3, Proteasome subunit beta type-9 (Homo sapiens) (UniProt P28065); test: Inhibition of human 20S immunoproteasome beta-1 at 50 uM using Ac-PAL-AMC as substrate incubated for 15 mins measured for 45 mins by fluorescence assay relative to control; in short: as §1
T3 sequence (whole entry): T1 sequence (P28065 whole entry)

[4] = target: T4, Proteasome subunit beta type-10 (Homo sapiens, UniProt P40306); test: Inhibition of human 20S immunoproteasome beta-2 using BocLRR-AMC as substrate incubated for 15 mins measured for 45 mins by fluorescence assay
T4 sequence (P40306 whole entry): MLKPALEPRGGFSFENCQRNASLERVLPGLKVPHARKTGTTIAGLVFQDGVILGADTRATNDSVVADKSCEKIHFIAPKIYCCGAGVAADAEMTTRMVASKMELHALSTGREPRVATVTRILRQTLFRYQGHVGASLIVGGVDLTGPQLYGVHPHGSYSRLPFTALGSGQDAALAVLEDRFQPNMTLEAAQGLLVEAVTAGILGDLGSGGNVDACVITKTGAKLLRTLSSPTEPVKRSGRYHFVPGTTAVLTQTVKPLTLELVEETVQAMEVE

[5] = target: Proteasome Macropain subunit (Homo sapiens) (UniProt P49721); test: Inhibition of human 20S constitutive proteasome beta-2 at 50 uM using BocLRR-AMC as substrate incubated for 15 mins measured for 45 mins by fluorescence assay relative to control
In short: (§2)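 Purified human 20S proteasome (cCP or iCP), 0.3 nM, preincubated 15 min with compound (0.001-50 μM) in pH 8 buffer of 20 mM Tris-HCl, 10% glycerol, 0.005% Triton X-100, 2% DMSO. Then Boc-LRR-AMC at 50 μM was added. AMC fluorescence (ex 360/em 460 nm) was followed 45 min at 37 °C. Activity is relative to an untreated control.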

[6] = target: T5, Proteasome subunit beta type-10 (Homo sapiens) (UniProt P40306); test: Inhibition of human 20S immunoproteasome beta-2 at 50 uM using BocLRR-AMC as substrate incubated for 15 mins measured for 45 mins by fluorescence assay relative to control
T5 sequence (whole entry): T4 sequence (P40306 whole entry)

[7] = system: 20S immunoproteasome β5i (Homo sapiens); test: Inhibition of human 20S immunoproteasome beta-5
[8] = system: 20S proteasome β5 (Homo sapiens); test: Inhibition of human 20S constitutive proteasome beta-5
[9] = system: 20S immunoproteasome β5i (Homo sapiens); test: Inhibition of human 20S immunoproteasome beta-5 at 50 uM
[10] = target: T6, Proteasome Macropain subunit MB1 (Homo sapiens) (UniProt P28074); test: Inhibition of human 20S constitutive proteasome beta-5 at 50 uM using Suc-LLVY-AMC as substrate incubated for 15 mins measured for 45 mins by fluorescence assay relative to control
T6 sequence (whole entry): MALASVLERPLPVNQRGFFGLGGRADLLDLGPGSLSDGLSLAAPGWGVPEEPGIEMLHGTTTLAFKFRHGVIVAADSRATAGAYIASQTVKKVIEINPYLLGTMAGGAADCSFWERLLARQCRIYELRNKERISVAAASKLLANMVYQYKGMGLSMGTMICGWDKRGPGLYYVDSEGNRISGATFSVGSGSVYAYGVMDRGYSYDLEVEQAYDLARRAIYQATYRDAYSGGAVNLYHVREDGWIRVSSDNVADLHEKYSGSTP
In short: (§3)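 Human 20S cCP or iCP (0.3 nM) was exposed to compound (0.001-50 μM) for 15 min in pH 8 buffer of 20 mM Tris-HCl, 10% glycerol, 0.01% SDS, 2% DMSO. Suc-LLVY-AMC at 20 μM followed. Fluorescence (ex 360/em 460 nm) was read 45 min at 37 °C versus untreated enzyme.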

[11] = target: T7, Proteasome subunit beta type-8 (Homo sapiens) (UniProt P28062); test: Inhibition of human 20S immunoproteasome beta-5 at 50 uM using Suc-LLVY-AMC as substrate incubated for 15 mins measured for 45 mins by fluorescence assay relative to control; in short: as §3
T7 sequence (whole entry): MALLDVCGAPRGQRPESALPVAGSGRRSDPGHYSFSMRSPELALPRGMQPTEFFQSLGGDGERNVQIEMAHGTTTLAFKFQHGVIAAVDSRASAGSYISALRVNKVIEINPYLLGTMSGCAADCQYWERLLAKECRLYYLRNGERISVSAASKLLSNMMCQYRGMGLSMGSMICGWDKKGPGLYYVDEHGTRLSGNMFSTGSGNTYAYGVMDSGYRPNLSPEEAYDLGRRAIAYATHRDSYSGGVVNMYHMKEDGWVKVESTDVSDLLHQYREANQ

Huh-7 = test: Cytotoxicity against human HuH7 cells assessed as reduction in cell viability after 48 hrs by Hoechst 33342 staining based HCS assay; type: functional; conditions: Homo sapiens, Huh-7, 48 h; read-out: EC50
In short: (§4)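 Cells were grown at 37 °C, 5% CO2 in medium with 10% FBS, 1% penicillin-streptomycin, 2 mM glutamine: DMEM for HuH7, MDA-MB-231 and fibroblasts, EMEM for Caco2, McCoy's for HCT116, RPMI for PC3 and NCI-H727. 4000 cells/well were seeded and dosed 24 h later at 0.1-25 μM final, from DMSO stocks. After 48 h they were fixed in ethanol/acetic acid and Hoechst-stained nuclei were counted by imaging. Survival is relative to DMSO. EC50 came from dose-response curves.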

Caco-2 = test: Cytotoxicity against human Caco2 cells assessed as reduction in cell viability after 48 hrs by Hoechst 33342 staining based HCS assay; type: functional; conditions: Homo sapiens, Caco-2, 48 h; read-out: EC50; in short: as §4
MDA-MB-231 = test: Cytotoxicity against human MDA-MB-231 cells assessed as reduction in cell viability after 48 hrs by Hoechst 33342 staining based HCS assay; type: functional; conditions: Homo sapiens, MDA-MB-231, 48 h; read-out: EC50; in short: as §4
HCT-116 = test: Cytotoxicity against human HCT116 cells assessed as reduction in cell viability after 48 hrs by Hoechst 33342 staining based HCS assay; type: functional; conditions: Homo sapiens, HCT-116, 48 h; read-out: EC50; in short: as §4
PC-3 = test: Cytotoxicity against human PC3 cells assessed as reduction in cell viability after 48 hrs by Hoechst 33342 staining based HCS assay; type: functional; conditions: Homo sapiens, PC-3, 48 h; read-out: EC50; in short: as §4
NCI-H727 = test: Cytotoxicity against human NCI-H727 cells assessed as reduction in cell viability after 48 hrs by Hoechst 33342 staining based HCS assay; type: functional; conditions: Homo sapiens, NCI-H727, 48 h; read-out: EC50; in short: as §4
MCF7 = test: Cytotoxicity against human MCF7 cells assessed as reduction in cell viability after 48 hrs by Hoechst 33342 staining based HCS assay; type: functional; conditions: Homo sapiens, MCF7, 48 h; read-out: EC50
Fibroblast = test: Cytotoxicity against human fibroblasts assessed as reduction in cell viability after 48 hrs by Hoechst 33342 staining based HCS assay; in short: as §4
[12] = target: T8, Proteasome Macropain subunit MB1 (Homo sapiens, UniProt P28074); test: Inhibition of human 20S constitutive proteasome beta-5 using Suc-LLVY-AMC as substrate incubated for 15 mins measured for 45 mins by fluorescence assay; in short: as §3
T8 sequence (P28074 whole entry): T6 sequence (whole entry)

[13] = target: T9, Proteasome subunit beta type-8 (Homo sapiens, UniProt P28062); test: Inhibition of human 20S immunoproteasome beta-5 using Suc-LLVY-AMC as substrate incubated for 15 mins measured for 45 mins by fluorescence assay; in short: as §3
T9 sequence (P28062 whole entry): T7 sequence (whole entry)

[14] = target: T5, Proteasome subunit beta type-10 (Homo sapiens); test: Activation of human 20S immunoproteasome beta-2 at 50 uM using BocLRR-AMC as substrate incubated for 15 mins measured for 45 mins by fluorescence assay relative to control; in short: as §2
[15] = system: 20S proteasome β5 (Homo sapiens); test: Inhibition of human 20S constitutive proteasome beta-5 at 50 uM

Proteasome Macropain subunit (Homo sapiens), sequence (P49721 whole entry): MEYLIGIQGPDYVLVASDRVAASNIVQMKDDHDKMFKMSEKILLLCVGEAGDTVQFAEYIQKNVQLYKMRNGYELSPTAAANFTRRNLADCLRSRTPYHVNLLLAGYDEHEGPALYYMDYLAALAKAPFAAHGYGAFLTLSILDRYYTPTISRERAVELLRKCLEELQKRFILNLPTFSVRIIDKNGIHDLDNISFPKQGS

SMILES | IC50 [1] | inhibition [2] | inhibition [3] | IC50 [4] | inhibition [5] | inhibition [6] | IC50 [7] | IC50 [8] | other results
C[C@H](NC(=O)[C@H](Cc1ccc(OCc2ccccc2)cc1)NC(=O)OC(C)(C)C)C(=O)N[C@@H](C[C@@]1(O)C(=O)Nc2ccccc21)C(=O)NCc1ccccc1 | 10.6 µM | > 85% | > 85% | 34 µM | inactive | > 85% | 7.3 µM | 7 µM | 
CNC(=O)[C@H](C[C@]1(O)C(=O)Nc2ccccc21)NC(=O)[C@H](C)NC(=O)[C@H](Cc1ccc(OCc2ccccc2)cc1)NC(=O)OC(C)(C)C |  | 20% | 13% | 79 µM | 36% | > 85% |  |  | inhibition [9]: 24%
COc1ccc(C[C@H](NC(=O)[C@H](C)NC(=O)CN2CCOCC2)C(=O)N[C@@H](Cc2ccccc2)C(=O)[C@@]2(C)CO2)cc1 |  | > 85% | > 85% |  | > 85% |  |  |  | inhibition [10]: > 85%; inhibition [11]: > 85%; EC50 (Huh-7): 0.39 µM; EC50 (Caco-2): 1.3 µM; EC50 (MDA-MB-231): 0.27 µM; EC50 (HCT-116): 0.11 µM; EC50 (PC-3): 0.33 µM; EC50 (NCI-H727): 0.3 µM; EC50 (MCF7): 0.26 µM; EC50 (Fibroblast): 0.16 µM
C[C@H](NC(=O)[C@@H](N)Cc1ccc(OCc2ccccc2)cc1)C(=O)N[C@@H](C[C@]1(O)C(=O)Nc2ccccc21)C(=O)NCc1ccccc1 | 21.5 µM | > 85% | > 85% | 27.2 µM | > 85% | > 85% | 13 µM | 10.7 µM | 
C[C@H](NC(=O)[C@H](Cc1ccc(O)cc1)NC(=O)OC(C)(C)C)C(=O)N[C@@H](C[C@]1(O)C(=O)Nc2ccccc21)C(=O)NCc1ccccc1 |  | inactive | 12% |  | 19% | 10% | 34 µM | 32 µM | 
CC(C)(C)OC(=O)NCCCC[C@H](NC(=O)[C@H](Cc1ccc(OCc2ccccc2)cc1)NC(=O)OC(C)(C)C)C(=O)N[C@@H](C[C@]1(O)C(=O)Nc2ccccc21)C(=O)NCc1ccccc1 | 59 µM | 15% | > 85% |  | inactive |  |  |  | IC50 [12]: 22 µM; IC50 [13]: 25.1 µM; inhibition [10]: > 85%; inhibition [11]: > 85%; fold change (FC) [14]: 1.3
CNC(=O)[C@H](C[C@@]1(O)C(=O)Nc2ccccc21)NC(=O)[C@H](C)NC(=O)[C@H](Cc1ccc(OCc2ccccc2)cc1)NC(=O)OC(C)(C)C |  | inactive | 10% |  | 13% | 19% |  |  | inhibition [9]: 8%; inhibition [15]: inactive
